Results on 6 compounds are retold here after ChEMBL document CHEMBL2021841, “The design and synthesis of potent, selective benzodiazepine sulfonamide bombesin receptor subtype 3 (BRS-3) agonists with an increased barrier of atropisomerization” (Bioorg Med Chem, 2012).

Data set [1] is described as follows: Half life in Sprague-Dawley rat at 0.5 mg/kg, iv. The data set is classed as ADME, organism-based. As to conditions: in vivo. On the set-up: dose 0.5 mg/kg, route intravenous. The gist of the method: (§1)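 Sprague Dawley rats received 0.5 mg/kg iv. Plasma clearance and half-life were calculated from the plasma profile.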
Data set [2] can be described thus: Plasma clearance in Sprague-Dawley rat at 0.5 mg/kg, iv. In kind it is ADME, organism-based. On the set-up: dose 0.5 mg/kg, route intravenous. Put shortly:
as §1

Data set [3] addresses T1, Bombesin receptor subtype-3 (Mus musculus) (UniProt O54798).
T1 sequence (whole entry): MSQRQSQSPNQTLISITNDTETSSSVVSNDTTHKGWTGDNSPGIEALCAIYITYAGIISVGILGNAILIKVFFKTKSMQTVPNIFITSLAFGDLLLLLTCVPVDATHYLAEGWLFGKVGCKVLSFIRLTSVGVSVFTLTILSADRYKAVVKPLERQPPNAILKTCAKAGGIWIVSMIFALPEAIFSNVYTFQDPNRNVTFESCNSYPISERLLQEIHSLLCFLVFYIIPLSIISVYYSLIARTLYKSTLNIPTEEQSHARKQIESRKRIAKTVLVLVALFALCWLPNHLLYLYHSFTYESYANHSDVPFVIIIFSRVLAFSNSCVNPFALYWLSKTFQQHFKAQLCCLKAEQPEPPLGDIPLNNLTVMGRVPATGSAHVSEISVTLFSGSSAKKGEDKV
The data set can be described thus: Agonist activity at mouse BRS3 expressed in human HEK293AEQ cells measured for 10 mins by aequorin bioluminescence assay relative to dY-peptide. In kind it is functional, cell-based. The gist of the method:
(§2)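 Same aequorin read-out in HEK293AEQ cells expressing human or mouse BRS3. Compounds were titrated in ECB buffer with 0.5% DMSO final, and coelenterazine-loaded cells were injected. Luminescence was integrated over 10 min. The value is maximal activation expressed as a percentage of the maximal response to dY-peptide.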

For data set [4], the target named is T2, Bombesin receptor subtype-3 (Homo sapiens, UniProt P32247).
T2 sequence (P32247 whole entry): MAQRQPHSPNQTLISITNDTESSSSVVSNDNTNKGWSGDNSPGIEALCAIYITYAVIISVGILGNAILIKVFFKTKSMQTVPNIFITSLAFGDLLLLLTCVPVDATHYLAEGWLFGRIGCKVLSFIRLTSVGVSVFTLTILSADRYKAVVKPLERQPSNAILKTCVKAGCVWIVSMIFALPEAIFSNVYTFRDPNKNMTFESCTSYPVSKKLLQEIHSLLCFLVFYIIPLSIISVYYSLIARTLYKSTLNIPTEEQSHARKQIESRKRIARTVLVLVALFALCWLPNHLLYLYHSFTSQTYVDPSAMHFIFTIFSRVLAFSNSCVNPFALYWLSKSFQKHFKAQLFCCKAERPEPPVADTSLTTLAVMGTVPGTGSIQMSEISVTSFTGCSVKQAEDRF
The data set can be described thus: Displacement of 125I-dY-peptide from human BRS3 expressed in NFAT-CHO cells after 2 hrs by liquid scintillation counting. In kind it is cell-based. In general terms: In a radioligand displacement assay an active substance lowers the binding of a labelled ligand.

A short description of data set [5]: Oral bioavailability in Sprague-Dawley rat at 1 mg/kg. The data set is classed as ADME, organism-based. As to conditions: in vivo. The gist of the method:
(§3)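 Sprague Dawley rats were dosed 1 mg/kg po. Dose-normalized oral AUC and oral bioavailability were calculated.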

For data set [6], the system named is Rattus norvegicus. The data set can be described thus: Dose normalized AUC in Sprague-Dawley rat at 1 mg/kg, po. The data set is classed as ADME, organism-based. On the set-up: dose 1 mg/kg, route oral. The note with it: in vivo. Put shortly: as §3
For data set [7], the target named is T2, Bombesin receptor subtype-3. The data set can be described thus: Agonist activity at human BRS3 expressed in human HEK293AEQ cells measured for 10 mins by aequorin bioluminescence assay. The data set is classed as functional, cell-based.
Data set [8] addresses T3, Bombesin receptor subtype-3 (Mus musculus, UniProt O54798).
T3 sequence (O54798 whole entry): T1 sequence (whole entry)
The data set is described as follows: Agonist activity at mouse BRS3 expressed in human HEK293AEQ cells measured for 10 mins by aequorin bioluminescence assay. The data set is classed as functional, cell-based.

Data set [9] deals with T4, Bombesin receptor subtype-3 (Homo sapiens) (UniProt P32247).
T4 sequence (whole entry): T2 sequence (P32247 whole entry)
The data set can be described thus: Agonist activity at human BRS3 expressed in human HEK293AEQ cells measured for 10 mins by aequorin bioluminescence assay relative to dY-peptide. The data set is classed as functional, cell-based. Put shortly: as §2

A short description of data set [10]: Half life of the compound in ethanol at 60 degC by CD spectroscopy. In kind it is physicochemical.

A word on the half-life: it is how long it takes for the measured level to halve. Low readings indicate fast loss, high ones slow loss. Broadly, the clearance is the rate of elimination divided by the concentration. In general, IC50 refers to the concentration needed to halve the response being measured. Low readings indicate greater potency in that assay, high ones weaker potency in that assay. Usually bioavailability stands for dose-corrected exposure relative to a reference, in per cent. Read a low bioavailability as little systemic uptake. One may read the EC50 as the concentration needed to bring the measured effect to its halfway point. Low readings indicate greater potency, high ones weaker potency. In turn, `CNC(=O)C1(c2cccc3c2N(S(=O)(=O)c2ccc(OC(F)(F)F)cc2)Cc2ccc(C(F)(F)F)nc2N3)CCC1` had a half-life in data set [1] of 1.7 h. Moreover, the clearance in [2] was 25 mL/min/kg. Besides, the Activity in data set [3] amounted to 112%; in [9], 106%. The IC50 in data set [4] was 0.0021 µM. Moreover, the bioavailability in [5] was determined as 60%. In data set [6], this compound came in with an AUC/dose of 0.69 µM·kg·h/mg. In addition, the EC50 in data set [7] was determined as 0.015 µM; in [8] it was 0.022 µM.

Regarding `CC(C)(O)c1nc(C(C)(C)c2cccc3c2N(S(=O)(=O)c2ccc(OC(F)(F)F)cc2)Cc2ccc(C(F)(F)F)nc2N3)no1`, the half-life in data set [1] was 3.1 h; in data set [10] it was greater than 250 h. This compound yielded a clearance in [2] of 12 mL/min/kg. Moreover, the values for the Activity in [3] and in [9] were 105% and 97%, respectively. Moreover, in data set [4], the IC50 amounted to 0.0014 µM. In [5], the bioavailability worked out at 100%. In addition, the AUC/dose in data set [6] amounted to 2.6 µM·kg·h/mg. Besides, the EC50 worked out at 0.064 µM in [7] and 0.067 µM in data set [8].

Consider `CC(C)(O)c1nc(C2(c3cccc4c3N(S(=O)(=O)c3ccc(OC(F)(F)F)cc3)Cc3ccc(C(F)(F)F)nc3N4)CCC2)no1`, for which the half-life in [1] was 2.9 h; in data set [10] it was greater than 250 h. This compound also yielded a clearance in data set [2] of 21 mL/min/kg. Further, the Activity came out at 99% in [3] and 97% in data set [9]. In addition, in [4], the IC50 was 0.0006 µM. This compound also displayed a bioavailability in data set [5] of 49%. In data set [6], this compound had an AUC/dose of 0.6 µM·kg·h/mg. Further, the EC50 in data set [7] was determined as 0.082 µM; in data set [8], 0.076 µM.

For `CC(C)(O)c1nc(-c2cccc3c2N(S(=O)(=O)c2ccc(OC(F)(F)F)cc2)Cc2ccc(C(F)(F)F)nc2N3)no1`, the half-life in data set [1] is 11 h; in data set [10] it was 2.2 h. Also, the clearance in data set [2] was 16 mL/min/kg. This compound displayed an IC50 in data set [4] of 0.0036 µM. Further, in data set [5], the bioavailability amounted to 93%. This compound had an AUC/dose in data set [6] of 1.6 µM·kg·h/mg. Further, the EC50 in data set [7] came out at 0.073 µM; in data set [8] it was 0.13 µM. In [9], this compound returned an Activity of 106%.

With `CC(C)(C(N)=O)c1cccc2c1N(S(=O)(=O)c1ccc(OC(F)(F)F)cc1)Cc1ccc(C(F)(F)F)nc1N2`, the half-life in [1] was 1.6 h. Also, the clearance in data set [2] is 33 mL/min/kg. In addition, the Activity in [3] was 98%; in data set [9], 90%. In [4], this compound yielded an IC50 of 0.0005 µM. Also, the bioavailability in data set [5] came to 31%. Also, the AUC/dose in [6] came to 0.3 µM·kg·h/mg. Besides, the EC50 in [7] worked out at 0.026 µM; in [8] it was 0.027 µM.

In the case of `NC(=O)C1(c2cccc3c2N(S(=O)(=O)c2ccc(OC(F)(F)F)cc2)Cc2ccc(C(F)(F)F)nc2N3)CCC1`, the results for the half-life in [1] and in data set [10] were 0.8 h and greater than 250 h, respectively. In addition, the clearance in data set [2] turned out to be 31 mL/min/kg. The Activity amounted to 100% in data set [3] and 95% in data set [9]. For the same compound, the IC50 in [4] came to 0.0005 µM. The compound further registered a bioavailability in data set [5] of 32%. The compound further gave an AUC/dose in data set [6] of 0.3 µM·kg·h/mg. Also, the EC50 worked out at 0.021 µM in [7] and 0.022 µM in [8].
